{
  "source": "ChEMBL document CHEMBL1949609",
  "about": "“Synthesis and biological evaluation of novel sinomenine derivatives as anti-inflammatory agents” (Eur J Med Chem, 2012)",
  "key": {"RAW264.7 [1]": {"test_system": "RAW264.7", "assay": "Antiinflammatory activity in mouse RAW264.7 cells assessed as inhibition of LPS-induced nitric oxide production after 24 hrs by Griess method", "type": "functional, cell-based", "settings": "RAW264.7, 24 h", "method_in_brief": "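Cells were treated with compound (0.5–100 µM; 0.1% DMSO final) and LPS 500 ng/mL together for 24 h. Nitrite in the medium was read with Griess reagent (10 min, room temperature, dark) at OD540. IC50 comes from three separate experiments, each in triplicate.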"}, "RAW264.7 [2]": {"test_system": "RAW264.7", "assay": "Cytotoxicity against mouse RAW264.7 cells after 24 hrs by MTT assay", "type": "cell-based", "settings": "RAW264.7, 24 h", "method_in_brief": "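Growth of non-LPS RAW264.7 cells was measured by MTT after 24 h with compound: MTT for 4 h, formazan dissolved in DMSO, OD570. Untreated cells were set as 100% viability. IC50 is the concentration giving 50% growth inhibition.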"}, "RAW264.7 [3]": {"test_system": "RAW264.7", "assay": "Antiinflammatory activity in mouse RAW264.7 cells assessed as inhibition of LPS-induced TNFalpha production at 10 uM after 6 hrs by ELISA (reference value: 2646.1 +/- 499.8 pg/ml)", "type": "functional", "method_in_brief": "(§1)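 RAW264.7 cells (DMEM, 5% FBS, 37 °C, 5% CO2) were exposed to compound at 10 µM plus LPS 500 ng/mL at the same time, with 0.1% DMSO final. Supernatant TNF-α and IL-6 were measured by ELISA at 6, 12 and 24 h.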"}, "RAW264.7 [4]": {"test_system": "RAW264.7", "assay": "Antiinflammatory activity in mouse RAW264.7 cells assessed as inhibition of LPS-induced TNFalpha production at 10 uM after 12 hrs by ELISA (reference value: 4126.8 +/- 282 pg/ml)", "type": "functional", "method_in_brief": "as §1"}, "RAW264.7 [5]": {"test_system": "RAW264.7", "assay": "Antiinflammatory activity in mouse RAW264.7 cells assessed as inhibition of LPS-induced TNFalpha production at 10 uM after 24 hrs by ELISA (reference value: 10124 +/- 1137.2 pg/ml)", "type": "functional", "method_in_brief": "as §1"}, "RAW264.7 [6]": {"test_system": "RAW264.7", "assay": "Antiinflammatory activity in mouse RAW264.7 cells assessed as inhibition of LPS-induced IL-6 production at 10 uM after 6 hrs by ELISA (reference value: 1046.1 +/- 111.2 pg/ml)", "type": "functional", "method_in_brief": "as §1"}, "RAW264.7 [7]": {"test_system": "RAW264.7", "assay": "Antiinflammatory activity in mouse RAW264.7 cells assessed as inhibition of LPS-induced IL-6 production at 10 uM after 12 hrs by ELISA (reference value: 2145.1 +/- 368.7 pg/ml)", "type": "functional", "method_in_brief": "as §1"}, "RAW264.7 [8]": {"test_system": "RAW264.7", "assay": "Antiinflammatory activity in mouse RAW264.7 cells assessed as inhibition of LPS-induced IL-6 production at 10 uM after 24 hrs by ELISA (reference value: 13412 +/- 1167.6 pg/ml)", "type": "functional", "method_in_brief": "as §1"}},
  "data": [
    {"smiles": "COC1=C[C@@H]2[C@@H]3Cc4ccc(OC)c(OC(=O)CCCCCCCC(=O)Oc5c(OC)ccc6c5[C@@]57CCN(C)[C@@H](C6)[C@H]5C=C(OC)C(=O)C7)c4[C@]2(CCN3C)CC1=O", "values": [
      {"measurement": "IC50", "setting": "RAW264.7 [1]", "result": 29.5, "unit": "µM"},
      {"measurement": "IC50", "setting": "RAW264.7 [2]", "result": 50.8, "unit": "µM"},
      {"measurement": "Activity", "setting": "RAW264.7 [3]", "result": 2107.1, "unit": "pg/mL"},
      {"measurement": "Activity", "setting": "RAW264.7 [4]", "result": 3614.3, "unit": "pg/mL"},
      {"measurement": "Activity", "setting": "RAW264.7 [5]", "result": 9003.6, "unit": "pg/mL"},
      {"measurement": "Activity", "setting": "RAW264.7 [6]", "result": 825.5, "unit": "pg/mL"},
      {"measurement": "Activity", "setting": "RAW264.7 [7]", "result": 1577.1, "unit": "pg/mL"},
      {"measurement": "Activity", "setting": "RAW264.7 [8]", "result": 12863.3, "unit": "pg/mL"}
    ]},
    {"smiles": "COC1=C[C@@H]2[C@@H]3Cc4ccc(OC)c(OCCCCOc5c(OC)ccc6c5[C@@]57CCN(C)[C@@H](C6)[C@H]5C=C(OC)C(=O)C7)c4[C@]2(CCN3C)CC1=O", "values": [
      {"measurement": "IC50", "setting": "RAW264.7 [1]", "result": 24.6, "unit": "µM"},
      {"measurement": "IC50", "setting": "RAW264.7 [2]", "result": 36.7, "unit": "µM"},
      {"measurement": "Activity", "setting": "RAW264.7 [3]", "result": 2018, "unit": "pg/mL"},
      {"measurement": "Activity", "setting": "RAW264.7 [4]", "result": 3732.8, "unit": "pg/mL"},
      {"measurement": "Activity", "setting": "RAW264.7 [5]", "result": 8744.4, "unit": "pg/mL"},
      {"measurement": "Activity", "setting": "RAW264.7 [6]", "result": 853.3, "unit": "pg/mL"},
      {"measurement": "Activity", "setting": "RAW264.7 [7]", "result": 1321.9, "unit": "pg/mL"},
      {"measurement": "Activity", "setting": "RAW264.7 [8]", "result": 10038.7, "unit": "pg/mL"}
    ]},
    {"smiles": "CCCCCCCOc1c(OC)ccc2c1[C@@]13CCN(C)[C@@H](C2)[C@H]1C=C(OC)C(=O)C3", "values": [
      {"measurement": "IC50", "setting": "RAW264.7 [1]", "result": 21.3, "unit": "µM"},
      {"measurement": "IC50", "setting": "RAW264.7 [2]", "result": 33.8, "unit": "µM"},
      {"measurement": "Activity", "setting": "RAW264.7 [3]", "result": 2248.7, "unit": "pg/mL"},
      {"measurement": "Activity", "setting": "RAW264.7 [4]", "result": 4127.2, "unit": "pg/mL"},
      {"measurement": "Activity", "setting": "RAW264.7 [5]", "result": 9134.7, "unit": "pg/mL"},
      {"measurement": "Activity", "setting": "RAW264.7 [6]", "result": 207.5, "unit": "pg/mL"},
      {"measurement": "Activity", "setting": "RAW264.7 [7]", "result": 513.9, "unit": "pg/mL"},
      {"measurement": "Activity", "setting": "RAW264.7 [8]", "result": 4370.2, "unit": "pg/mL"}
    ]},
    {"smiles": "COC1=C[C@@H]2[C@@H]3Cc4ccc(OC)c(OC(=O)CCC(=O)Oc5c(OC)ccc6c5[C@@]57CCN(C)[C@@H](C6)[C@H]5C=C(OC)C(=O)C7)c4[C@]2(CCN3C)CC1=O", "values": [
      {"measurement": "IC50", "setting": "RAW264.7 [1]", "result": "> 100", "unit": "µM"},
      {"measurement": "IC50", "setting": "RAW264.7 [2]", "result": "> 100", "unit": "µM"}
    ]},
    {"smiles": "COC1=C[C@@H]2[C@@H]3Cc4ccc(OC)c(OCCCCCOc5c(OC)ccc6c5[C@@]57CCN(C)[C@@H](C6)[C@H]5C=C(OC)C(=O)C7)c4[C@]2(CCN3C)CC1=O", "values": [
      {"measurement": "IC50", "setting": "RAW264.7 [1]", "result": 3.6, "unit": "µM"},
      {"measurement": "IC50", "setting": "RAW264.7 [2]", "result": 4.2, "unit": "µM"}
    ]},
    {"smiles": "COC1=C[C@@H]2[C@@H]3Cc4ccc(OC)c(OC(=O)CCCCC(=O)Oc5c(OC)ccc6c5[C@@]57CCN(C)[C@@H](C6)[C@H]5C=C(OC)C(=O)C7)c4[C@]2(CCN3C)CC1=O", "values": [
      {"measurement": "IC50", "setting": "RAW264.7 [1]", "result": "> 100", "unit": "µM"},
      {"measurement": "IC50", "setting": "RAW264.7 [2]", "result": "> 100", "unit": "µM"}
    ]},
    {"smiles": "CCCOc1c(OC)ccc2c1[C@@]13CCN(C)[C@@H](C2)[C@H]1C=C(OC)C(=O)C3", "values": [
      {"measurement": "IC50", "setting": "RAW264.7 [1]", "result": "> 100", "unit": "µM"},
      {"measurement": "IC50", "setting": "RAW264.7 [2]", "result": "> 100", "unit": "µM"}
    ]},
    {"smiles": "COC1=C[C@@H]2[C@@H]3Cc4ccc(OC)c(OCCCCCCCCOc5c(OC)ccc6c5[C@@]57CCN(C)[C@@H](C6)[C@H]5C=C(OC)C(=O)C7)c4[C@]2(CCN3C)CC1=O", "values": [
      {"measurement": "IC50", "setting": "RAW264.7 [1]", "result": 3.8, "unit": "µM"},
      {"measurement": "IC50", "setting": "RAW264.7 [2]", "result": 5.4, "unit": "µM"}
    ]},
    {"smiles": "CCCCCCCCOc1c(OC)ccc2c1[C@@]13CCN(C)[C@@H](C2)[C@H]1C=C(OC)C(=O)C3", "values": [
      {"measurement": "IC50", "setting": "RAW264.7 [1]", "result": 14.2, "unit": "µM"},
      {"measurement": "IC50", "setting": "RAW264.7 [2]", "result": 17.6, "unit": "µM"}
    ]},
    {"smiles": "CCCCCCCC(=O)Oc1c(OC)ccc2c1[C@@]13CCN(C)[C@@H](C2)[C@H]1C=C(OC)C(=O)C3", "values": [
      {"measurement": "IC50", "setting": "RAW264.7 [1]", "result": 32.6, "unit": "µM"},
      {"measurement": "IC50", "setting": "RAW264.7 [2]", "result": 49.5, "unit": "µM"},
      {"measurement": "Activity", "setting": "RAW264.7 [3]", "result": 2298.9, "unit": "pg/mL"},
      {"measurement": "Activity", "setting": "RAW264.7 [4]", "result": 3357.8, "unit": "pg/mL"},
      {"measurement": "Activity", "setting": "RAW264.7 [5]", "result": 7676.3, "unit": "pg/mL"},
      {"measurement": "Activity", "setting": "RAW264.7 [6]", "result": 229.9, "unit": "pg/mL"},
      {"measurement": "Activity", "setting": "RAW264.7 [7]", "result": 733.3, "unit": "pg/mL"},
      {"measurement": "Activity", "setting": "RAW264.7 [8]", "result": 7143.8, "unit": "pg/mL"}
    ]},
    {"smiles": "COC1=C[C@@H]2[C@@H]3Cc4ccc(OC)c(OCCCCCCCCCOc5c(OC)ccc6c5[C@@]57CCN(C)[C@@H](C6)[C@H]5C=C(OC)C(=O)C7)c4[C@]2(CCN3C)CC1=O", "values": [
      {"measurement": "IC50", "setting": "RAW264.7 [1]", "result": 2.9, "unit": "µM"},
      {"measurement": "IC50", "setting": "RAW264.7 [2]", "result": 3.7, "unit": "µM"}
    ]},
    {"smiles": "CCCCC(=O)Oc1c(OC)ccc2c1[C@@]13CCN(C)[C@@H](C2)[C@H]1C=C(OC)C(=O)C3", "values": [
      {"measurement": "IC50", "setting": "RAW264.7 [1]", "result": "> 100", "unit": "µM"},
      {"measurement": "IC50", "setting": "RAW264.7 [2]", "result": "> 100", "unit": "µM"}
    ]},
    {"smiles": "CCCC(=O)Oc1c(OC)ccc2c1[C@@]13CCN(C)[C@@H](C2)[C@H]1C=C(OC)C(=O)C3", "values": [
      {"measurement": "IC50", "setting": "RAW264.7 [1]", "result": "> 100", "unit": "µM"},
      {"measurement": "IC50", "setting": "RAW264.7 [2]", "result": "> 100", "unit": "µM"}
    ]}
  ]
}
